Activity calls are given as the source filed them. No cut-off for these calls is given here.
Experiments:
Autotaxin [1] = target: T1, Autotaxin (Mus musculus, UniProt Q9R1E6); assay: Inhibition of mouse ATX-beta using LPC 16:0 as substrate by Amplex Red PLD assay
Autotaxin [2] = target: T1, Autotaxin; assay: Inhibition of mouse ATX-beta using LPC 18:0 as substrate by Amplex Red PLD assay
Autotaxin [3] = target: T1, Autotaxin; assay: Inhibition of recombinant mouse ATX expressed in HEK293 cells using FS3 as substrate preincubated for 15 mins followed by substrate addition measured after 30 mins
Autotaxin [4] = target: T1, Autotaxin; assay: Inhibition of recombinant mouse ATX expressed in HEK293 cells using LPC 17:0 as substrate after 30 mins by LC-MS/MS method
Rattus norvegicus = species: Rattus norvegicus; assay: animal or person; settings: Lewis, po, 4 h, read-out: INH
Mus musculus [5] = assay: Antifibrotic activity in BLM-induced C57BL/6 mouse pulmonary fibrosis model assessed as improvement in lung architecture at 30 mg/kg, ip qd administered 15 days starting 1 day prior to BLM installation by hematoxylin/eosin staining-based microscopic method; type: functional, organism-based
Summary of the method: (§1)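 Bleomycin model: mice 8–10 weeks, 0.01 U orotracheal bleomycin on day 0, 30 mg/kg ip daily from day −1 to 14 (PBS/5% Tween 80 vehicle), killed day 15. Lungs were fixed in 10% neutral buffered formalin, paraffin-embedded, cut at 4 μm and H&E-stained. Sections were examined by light microscopy at ×100–×300.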

Mus musculus [6] = assay: Antifibrotic activity in BLM-induced C57BL/6 mouse pulmonary fibrosis model assessed as decrease in contiguous fibrotic walls at 30 mg/kg, ip qd administered 15 days starting 1 day prior to BLM installation by hematoxylin/eosin staining-based microscopic method; type: functional, organism-based; summary of the method: as §1
Mus musculus [7] = assay: Antifibrotic activity in BLM-induced C57BL/6 mouse pulmonary fibrosis model assessed as decrease in fibrotic lesions at 30 mg/kg, ip qd administered 15 days starting 1 day prior to BLM installation by hematoxylin/eosin staining-based microscopic method; type: functional, organism-based; summary of the method: as §1
Mus musculus [8] = assay: Antifibrotic activity in BLM-induced C57BL/6 mouse pulmonary fibrosis model assessed as decrease in inflammatory cell influx in bronchoalveolar lavage fluid at 30 mg/kg, ip qd administered 15 days starting 1 day prior to BLM installation by trypan blue assay relative to control; type: functional; design: scale not given: the % may be the effect or the level left
Summary of the method: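 Mice (C57BL/6, 8–10 weeks) had orotracheal bleomycin 0.01 U on day 0 and ip dosing at 30 mg/kg daily from day −1 to 14, n = 10. On day 15, lungs were lavaged 3 × 1 mL 0.9% NaCl. BALF was spun at 1200 rpm for 10 min, and pellet cells were counted with 0.4% trypan blue (×10^5 cells/mL). Means ± SE.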

Mus musculus [9] = assay: Antifibrotic activity in BLM-induced C57BL/6 mouse pulmonary fibrosis model assessed as decrease in total protein concentration in bronchoalveolar lavage fluid at 30 mg/kg, ip qd administered 15 days starting 1 day prior to BLM installation by Bradford protein assay relative to control; type: functional, organism-based
Summary of the method: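 BALF total protein was measured after orotracheal bleomycin (0.01 U, day 0) and 30 mg/kg ip daily dosing from day −1 to 14. Lavage was done on day 15 with 3 × 1 mL saline, and the supernatant was stored at −80 °C. OD readings were converted to mg/mL using a BSA standard curve (0–2 mg/mL). Means ± SE, paired t test.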

Mus musculus [10] = assay: Antifibrotic activity in BLM-induced C57BL/6 mouse pulmonary fibrosis model assessed as decrease in soluble collagen concentration in bronchoalveolar lavage fluid at 30 mg/kg, ip qd administered 15 days starting 1 day prior to BLM installation by Sirius Red assay; type: functional, organism-based
Summary of the method: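 Day-15 BALF from bleomycin-challenged mice given ip drug at 30 mg/kg daily from day −1 to 14. BALF (100 μL) was diluted in 1 mL 0.5 M acetic acid, mixed with an equal volume of Sirius Red (120 μg/mL in 0.5 M acetic acid) and held 30 min at room temperature. After centrifugation, supernatant A540 was read against a rat-tail collagen I standard (0–500 μg/mL).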

Mus musculus [11] = assay: Antifibrotic activity in BLM-induced C57BL/6 mouse pulmonary fibrosis model assessed as decrease in ATX activity in bronchoalveolar lavage fluid at 30 mg/kg, ip qd administered 15 days starting 1 day prior to BLM installation by TOOS activity assay; type: functional, organism-based
Summary of the method: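 Male and female C57BL/6 mice (8–10 weeks) got 0.01 U bleomycin in 50 μL saline orotracheally on day 0. Dosing was 30 mg/kg ip once daily from day −1 to 14 in PBS/5% Tween 80 (n = 10). Lungs were lavaged three times with 1 mL saline on day 15. BALF lysoPLD activity was measured by TOOS assay (nmol/min/mL). Means ± SE.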

[12] = Plasma concentration in BLM-induced C57BL/6 mouse pulmonary fibrosis model at 30 mg/kg, ip qd administered 15 days starting 1 day prior to BLM installation measured 1 hr post last dose by LC-MS/MS method; type: ADME, organism-based
Summary of the method: (§2)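 Bleomycin-challenged C57BL/6 mice received 30 mg/kg ip daily from day −1 to 14. Blood was taken 1, 3 and 6 h after the last dose into EDTA (pH 8, final 50 mM). It was centrifuged at 2000g for 20 min at 4 °C, and plasma was stored at −80 °C. Plasma drug levels were quantified by LC–MS/MS (ng/mL).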

Plasma = assay: Plasma concentration in BLM-induced C57BL/6 mouse pulmonary fibrosis model at 30 mg/kg, ip qd administered 15 days starting 1 day prior to BLM installation measured 3 to 6 hrs post last dose by LC-MS/MS method; type: ADME, organism-based; settings: in vivo; summary of the method: as §2

Structure (SMILES) | IC50 (Autotaxin [1]) [µM] | further results
O=C(O)Cc1ccc(NC(=O)CCCCC(=O)Nc2ccccc2)cc1 | > 5 | –
COC(=O)[C@H](CCC(=O)NO)NC(=O)CCCCC(=O)Nc1ccc(F)cc1 | > 5 | –
O=C(CCN1CCN(C(=O)OCc2cc(Cl)cc(Cl)c2)CC1)c1ccc2[nH]c(=O)oc2c1 | – | IC50 (Autotaxin [3]): 0.0028 µM; IC50 (Autotaxin [4]): 0.0017 µM; inhibition in vivo at 30 mg/kg (Rattus norvegicus): > 95%
CCCC[C@@H](CCCC(=O)NO)NC(=O)CCCCC(=O)Nc1ccccc1 | – | Activity (Mus musculus [5]): Active; Activity (Mus musculus [6]): Active; Activity (Mus musculus [7]): Active; Activity (Mus musculus [8]): 50%; Activity (Mus musculus [9]): Active; Activity (Mus musculus [10]): Active; Activity (Mus musculus [11]): Active; concentration at 1 h [12]: 70 ng/mL; Cp (Plasma): 35 ng/mL
CCCCCCCCCC(=O)Nc1ccc(CC(=O)NO)cc1 | > 5 | –
O=C(Cc1ccc(NC(=O)CCCCC(=O)Nc2ccccc2)cc1)NO | – | IC50 (Autotaxin [2]): 0.2 µM
COC(=O)[C@H](CCC(=O)NO)NC(=O)CCCCNC(=O)c1ccccc1 | > 5 | –
COC(=O)[C@H](CCC(=O)NO)NC(=O)CCCCC(=O)Nc1ccccc1 | 0.4 | –
O=C(CCCCC(=O)Nc1ccc(B(O)O)cc1)Nc1ccccc1 | 0.7 | IC50 (Autotaxin [2]): 4 µM
COC(=O)[C@H](CCC(=O)NO)NC(=O)CCCCC(=O)Nc1ccc(OC)cc1 | 4.5 | –

More lines, main results first:

IC50 (Autotaxin [1]) [µM] | Structure (SMILES) | further results
> 5 | O=C(Cc1ccc(NC(=O)CCCCc2ccc(-c3ccccc3)cc2)cc1)NO | –
> 5 | CCOc1ccc(NC(=O)CCCCC(=O)N[C@@H](CCC(=O)NO)C(=O)OC)cc1 | –
> 5 | COC(=O)[C@H](CCCC(=O)NO)NC(=O)CCCCCCc1ccccc1 | –
3 | O=C(CCCCC(=O)Nc1ccc(CC(=O)C(F)(F)C(F)(F)F)cc1)Nc1ccccc1 | IC50 (Autotaxin [2]): 0.5 µM
> 5 | CCCCCCCCc1ccc(C(=O)Nc2ccc(CC(=O)NO)cc2)cc1 | –
> 5 | O=C(CC[C@H](NC(=O)CCCCC(=O)Nc1ccccc1)C(=O)NO)NO | –
0.05 | COC(=O)[C@H](CCCC(=O)NO)NC(=O)CCCCC(=O)Nc1ccccc1 | –
> 5 | O=C(Cc1ccc(NC(=O)CCCCNC(=O)c2ccc(F)cc2)cc1)NO | –
